# An excerpt weighted towards active compounds, which were near 1.8% of everything screened.
# UHRF1 binding: blocks human UHRF1 binding to methylated DNA; UHRF1 binding to methylated oligo, TR-FRET; inhibition, % at 4.4 µM; 0.75% of 370,000 active; AID 687016;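 also: UHRF1 SRA domain binding a hemimethylated CpG hairpin DNA probe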
# LEDGF integ inh: blocks HIV-1 LEDGF/p75-dependent DNA integration; TR-FRET IN-LEDGF/p75 DNA integration, Eu/Cy5; inhibition, % at 3.7 µM; 0.64% of 370,000 active; AID 743269;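 active = inhibition above the screen-wide mean plus 3 SD, cut at about 13% in these data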;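 also: signal is the Cy5 over europium emission ratio at 671 and 618 nm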
# HCV core dimer: blocks dimerization of HCV core protein | 0.33% of 300,000 active | inhibition, % at 5 µM | TR-FRET GST/Flag-core106 dimerization, 1536-well;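 active = inhibition above the mean of all tested compounds plus 3 SD, set per screening campaign, cut at about 45% in these data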
#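 Material: GST/Flag-tagged HCV core106 proteins. Incubation: 4 h, 22.5 °C incubation. Read-out basis: inhibition (%) from 671 over 617 nm ratio. Measured by: TR-FRET, excitation 340 nm, emission 617 and 671 nm.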
# MBD2 DNA inh: blocks human MBD2 binding to methylated DNA; AID 686964; inhibition, % at 4.4 µM; TR-FRET, MBD2 binding to methylated oligonucleotide; 0.31% of 370,000 active; in the data active = inhibition above about 13%
# Target sequence (Q9UBB5 whole entry, looked up): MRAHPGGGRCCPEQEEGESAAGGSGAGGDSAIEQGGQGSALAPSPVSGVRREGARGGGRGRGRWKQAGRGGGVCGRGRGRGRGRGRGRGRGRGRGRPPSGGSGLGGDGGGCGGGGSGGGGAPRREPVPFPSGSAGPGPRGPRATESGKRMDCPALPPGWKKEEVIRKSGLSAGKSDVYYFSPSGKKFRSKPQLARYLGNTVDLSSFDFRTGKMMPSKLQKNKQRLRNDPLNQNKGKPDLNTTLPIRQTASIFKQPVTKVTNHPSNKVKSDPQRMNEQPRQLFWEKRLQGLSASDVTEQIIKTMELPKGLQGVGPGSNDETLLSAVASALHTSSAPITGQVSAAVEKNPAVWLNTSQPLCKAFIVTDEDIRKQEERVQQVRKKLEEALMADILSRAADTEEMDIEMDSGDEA
# TDP2 inh: TDP2 (human) inhibition, absorbance primary screen; recombinant TDP2, T5PNP hydrolysis, p-nitrophenol absorbance 415 nm; inhibition, % at 12.8 µM; 0.34% of 370,000 active; AID 720702;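 active = inhibition above the mean of all tested compounds plus 3 SD, set per campaign, cut at about 25% in these data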
#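 System – recombinant human TDP2 · Quantity – TDP2 enzyme at 120 nM final · Doses – single concentration, 12.8 µM nominal, with 1% DMSO · Incubation – 2 h at 37 °C · Measured by – epi absorbance of p-nitrophenol freed from T5PNP by hydrolysis · Read-out – % inhibition relative to enzyme-containing and enzyme-free wells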
# UHRF1 ctr MBD2: UHRF1 methyl-oligo binding inhibition as MBD2 counter-screen; shares compounds with MBD2 DNA inh; 25% of 1,000 active; inhibition, % at 4.4 µM; UHRF1 binding to methylated oligonucleotide, TR-FRET;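 also: UHRF1 SRA domain binding a labeled hemimethylated CpG hairpin DNA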
# MBD2 confirm: MBD2-DBD methyl-DNA binding inhibition, TR-FRET confirmation | shares compounds with MBD2 DNA inh | TR-FRET MBD2-DBD binding to methylated oligonucleotide | inhibition, % at 4.4 µM | 26% of 1,000 active; in the data active = inhibition above about 14%
# Numbers stand for hits; i = inactive; nt = no result shown. Rule as the data show it, unless noted: active = inhibition above about 21%; inactive = the rest.
SMILES,UHRF1 binding,LEDGF integ inh,HCV core dimer,MBD2 DNA inh,TDP2 inh,UHRF1 ctr MBD2,MBD2 confirm
CC(C)[C@H](N)C(=O)N[C@H](C(=O)N1CCC2CCN(S(=O)(=O)c3ccccc3)CC21)C(C)C (some centres not stated),i,i,nt,i,i,nt,nt
CN(C(=O)C=Cc1ccccc1)c1ccccc1,i,i,nt,24.3,i,i,i
COc1cc2sc3cc(NCC[C@@H]4CCCN4C)ccc3c(=O)c2cc1OC,i,i,nt,17.6,i,i,22.4
CCCCN1C(=O)N(C)C2NC(=O)NC21 (configuration not stated),i,i,i,i,i,nt,nt
CCOc1ccc(C(=O)Nc2ccc(S(=O)(=O)N3CCOCC3)cc2)cc1OCC,i,i,i,i,i,nt,nt
CCN(CC)CCN1C(=O)c2cccc3cc(N)cc(c23)C1=O,i,i,i,14,i,i,i
CCn1cnc2cc(NC(=O)COc3ccc(C)cc3)ccc21,i,i,nt,15,i,i,i
CCc1ccc(/C=C2\SC(=S)N(CCC(=O)Nc3cc(C)on3)C2=O)cc1,i,i,i,i,i,nt,nt
Cc1ccccc1NC(=O)/C=C/c1cccs1,i,i,i,i,i,nt,nt
CCNCc1ccccc1OCc1ccccc1,i,i,i,i,i,nt,nt
CCOC(=O)Cn1cc(CN2CCS(=O)(=O)N(Cc3ccc(C)cc3)C(C(=O)OC)C2)nn1 (configuration not stated),i,i,nt,i,i,nt,nt
O=C(O)c1ccccc1C(=O)Nc1ccc(S(=O)(=O)Nc2nccs2)cc1,i,i,i,19,i,i,i
CNC12CCc3cc(OC)c(OC)c(c31)-c1cc3c(cc1C2)OCO3 (configuration not stated),29.8,i,nt,22.8,i,i,i
CCCCCCCC(=O)N/N=C/c1ccco1,i,i,i,i,i,nt,nt
Cc1ccc(/C=C/C(=O)Nc2ncc(C)s2)o1,i,i,i,i,i,nt,nt
O=C(C1COc2ccccc2O1)N1CCOCC1 (configuration not stated),i,i,i,14,i,i,i
CCOC(=O)c1cnc2c(cnn2C)c1NCc1ccc(OC)cc1,i,i,i,43.5,i,i,i
C=CC[C@@H](CC(=O)N(CCO)Cc1ccccc1)C(=O)N[C@@H](C)COC(=O)[C@@H](CC=C)CC(=O)OC(C)(C)C,27,i,nt,17,i,i,i
O[C@H](COc1ccc(OC(F)(F)F)cc1)CN1CCC(C(O)(c2ccccc2)c2ccccc2)CC1,i,i,nt,i,i,nt,nt
Cc1ccc(S(=O)(=O)N(C)C)cc1NC(=O)CCc1c[nH]c2ccccc12,i,i,i,i,i,nt,nt
COc1ccc(S[C@]2(C(=O)N3CCCC3)CC(=O)N(C(=O)Nc3ccc(C)c(Cl)c3)[C@@H]2c2ccc(OC)cc2)cc1,i,i,nt,i,i,nt,nt
CC(C)(C)C(=O)Nc1cc(S(=O)(=O)N2CCCCC2)ccc1N1CCCCC1,i,i,i,14.2,i,i,i
Cn1c(SCC(=O)Nc2nccs2)nnc1C1CC1,i,i,i,i,i,nt,nt
CCC(C(=O)Nc1ccccc1N1CCCC1)c1cccc(OC)c1 (configuration not stated),i,i,nt,i,i,nt,nt
COc1cc2c(cc1NC(=O)CSc1nnc(-c3ccccc3F)n1-c1ccc(C)cc1)oc1ccccc12,i,i,nt,i,i,nt,nt
SMILES,UHRF1 binding,LEDGF integ inh,HCV core dimer,MBD2 DNA inh,TDP2 inh,UHRF1 ctr MBD2,MBD2 confirm
COc1cc(-c2nnc(COC(=O)c3ccc(C)o3)o2)cc(OC)c1OC,39,i,nt,18,i,i,i
CCOc1cc(N2CCOCC2)c(OCC)cc1NC(=O)COC(=O)c1cc(C)oc1C,i,i,i,15.4,i,i,i
O=C(OCc1cc(=O)n2ccsc2n1)c1ccccc1NCCO,29,i,nt,31,i,i,i
COC(=O)c1ccc(CSc2nc3c(c(=O)[nH]2)CCC3)cc1,i,i,nt,15,i,i,i
O=C(NCCc1c[nH]c2ccccc12)c1ccc(Br)o1,20.9,i,nt,16.2,i,i,i
CCOc1ccc(N=Nc2c(C)noc2C)cc1,26.2,i,i,18.2,i,i,i
CCc1ccc(/C=C2\SC(=S)N(CCCC(=O)Nc3cc(C)on3)C2=O)cc1,i,i,nt,15,i,i,i
COc1ccc(NC(=O)CSc2nnc(-c3cccs3)o2)cc1Cl,i,i,nt,i,i,nt,nt
CCSc1nc(C)nc2sc(C)c(C)c12,i,i,i,29.0,i,i,i
COC(=O)[C@H](C(C)C)N1Cc2nnn(CC3CCCCC3)c2-c2cc(F)ccc2S1(=O)=O,i,i,nt,i,i,nt,nt
CCN(CC)C(=O)c1ccc2sc([C@H]3C[C@H](O)[C@@H](CO)O3)nc2c1,i,i,nt,21.1,i,i,i
O=c1[nH]c2cc3c(cc2cc1CN(Cc1cccs1)Cc1nnnn1Cc1ccco1)OCCO3,i,i,i,i,i,nt,nt
CN1CCn2cnc(C(=O)Nc3ccc(CNC(=O)OC(C)(C)C)cc3)c2C1=O,25,i,nt,15,i,i,i
O=C(COC(=O)c1ccccc1O)Nc1cccc2ccccc12,i,i,nt,14.3,i,i,i
OCCCNc1c2ccccc2nc2ccccc12,27.8,i,i,30.6,i,32.9,33.9
COC(=O)[C@@]12C[C@@H](CC(=O)N3CCCCC3)C(=O)N(Cc3cccc4ccccc34)C1=CCC(C)(C)C2,i,i,nt,i,i,nt,nt
COc1cc(OC)cc(C(=O)Nc2ccc3c(c2)CCCN3C(=O)c2cccs2)c1,i,i,i,25,i,i,i
Cc1cc2c(=Cc3ccc(N(C)C)cc3)c3ccccc3n2[n+]1C,47,i,nt,32,i,60,64
CCCC(=O)OC12CCCN(C1)/C(=C/c1ccc(Cl)cc1)C2 (configuration not stated),i,i,nt,i,i,nt,nt
CCOc1ccc(NC(=O)c2cccc(-n3cccc3)c2)cc1S(=O)(=O)N1CCOCC1,54,i,nt,31,i,77,68
Cn1cnnc1SCC(=O)Nc1sccc1C#N,i,i,i,i,i,nt,nt

# From PubChem BioAssay
